Laboratory results as given in ChEMBL document CHEMBL1137650, “An OXA-66/OXA-51-like carbapenemase and possibly an efflux pump are associated with resistance to imipenem in Acinetobacter baumannii” (2007).
Values after ≈ are worked out from the molar mass of the structure shown.

How the values were obtained:
Assay type in all cases: functional
Acinetobacter baumannii [1] = test: Antibacterial activity against imipenem-resistant Acinetobacter baumannii abh13 by broth dilution method
In short: (§1)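 Clinical isolates were collected at three Taiwan hospitals (1993–2003) and grown in tryptic soy broth at 37°C for 18 h. MIC by broth dilution following CLSI recommendations.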

Acinetobacter baumannii [2] = test: Antibacterial activity against imipenem-resistant Acinetobacter baumannii ab1265 by broth dilution method; in short: as §1
Acinetobacter baumannii [3] = test: Antibacterial activity against imipenem-resistant Acinetobacter baumannii abh36 by broth dilution method; in short: as §1
Acinetobacter baumannii [4] = test: Antibacterial activity against imipenem-susceptible Acinetobacter baumannii ab4 by broth dilution method; in short: as §1
Acinetobacter baumannii [5] = test: Antibacterial activity against imipenem-susceptible Acinetobacter baumannii ab20 by broth dilution method; in short: as §1
Acinetobacter baumannii [6] = test: Antibacterial activity against imipenem-resistant Acinetobacter baumannii abh29 by broth dilution method; in short: as §1
Acinetobacter baumannii [7] = test: Antibacterial activity against imipenem-susceptible Acinetobacter baumannii ab1254 by broth dilution method; in short: as §1
Acinetobacter baumannii [8] = test: Antibacterial activity against imipenem-susceptible Acinetobacter baumannii ab8 by broth dilution method; in short: as §1
Acinetobacter baumannii [9] = test: Antibacterial activity against imipenem-resistant Acinetobacter baumannii abh26 by broth dilution method; in short: as §1
Acinetobacter baumannii [10] = test: Antibacterial activity against imipenem-resistant Acinetobacter baumannii abh9 by broth dilution method; in short: as §1
Acinetobacter baumannii [11] = test: Antibacterial activity against imipenem-susceptible Acinetobacter baumannii ab3 by broth dilution method; in short: as §1
Acinetobacter baumannii [12] = test: Antibacterial activity against imipenem-resistant Acinetobacter baumannii abh14 by broth dilution method; in short: as §1
Acinetobacter baumannii [13] = test: Antibacterial activity against imipenem-resistant Acinetobacter baumannii abh17 by broth dilution method; in short: as §1
Acinetobacter baumannii [14] = test: Antibacterial activity against imipenem-resistant Acinetobacter baumannii abh20 by broth dilution method; in short: as §1
Acinetobacter baumannii [15] = test: Antibacterial activity against imipenem-susceptible Acinetobacter baumannii ab12 by broth dilution method; in short: as §1
Acinetobacter baumannii [16] = test: Antibacterial activity against imipenem-resistant Acinetobacter baumannii abh18 by broth dilution method; in short: as §1
Acinetobacter baumannii [17] = test: Antibacterial activity against imipenem-intermediate Acinetobacter baumannii ab1297 by broth dilution method
In short: (§2)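 Clinical A. baumannii isolates collected at three Taiwanese hospitals, routinely grown in tryptic soy broth at 37°C for 18 h. MICs (μg ml⁻¹) were determined by broth dilution following CLSI recommendations, or by Etest strips following the manufacturer's instructions.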

Acinetobacter baumannii [18] = test: Antibacterial activity against imipenem-susceptible Acinetobacter baumannii ab1308 by broth dilution method; in short: as §2
Acinetobacter baumannii [19] = test: Antibacterial activity against imipenem-resistant Acinetobacter baumannii abh11 by broth dilution method; in short: as §1
Acinetobacter baumannii [20] = test: Antibacterial activity against imipenem-resistant Acinetobacter baumannii abh39 by broth dilution method; in short: as §1
Acinetobacter baumannii [21] = test: Antibacterial activity against imipenem-resistant Acinetobacter baumannii ab1266 by broth dilution method; in short: as §1
Acinetobacter baumannii [22] = test: Antibacterial activity against imipenem-susceptible Acinetobacter baumannii ab1316 by broth dilution method; in short: as §2
Acinetobacter baumannii [23] = test: Antibacterial activity against imipenem-resistant Acinetobacter baumannii abh37 by broth dilution method; in short: as §1
Acinetobacter baumannii [24] = test: Antibacterial activity against imipenem-susceptible Acinetobacter baumannii ATCC 19606 by broth dilution method; conditions: ATCC 19606 = CIP 70.34 = JCM 6841

| SMILES | MIC (Acinetobacter baumannii [1]) | MIC (Acinetobacter baumannii [2]) | MIC (Acinetobacter baumannii [3]) | MIC (Acinetobacter baumannii [4]) | MIC (Acinetobacter baumannii [5]) | MIC (Acinetobacter baumannii [6]) | MIC (Acinetobacter baumannii [7]) | MIC (Acinetobacter baumannii [8]) | MIC (Acinetobacter baumannii [9]) | MIC (Acinetobacter baumannii [10]) | MIC (Acinetobacter baumannii [11]) | MIC (Acinetobacter baumannii [12]) | MIC (Acinetobacter baumannii [13]) | MIC (Acinetobacter baumannii [14]) | MIC (Acinetobacter baumannii [15]) | MIC (Acinetobacter baumannii [16]) | MIC (Acinetobacter baumannii [17]) | MIC (Acinetobacter baumannii [18]) | MIC (Acinetobacter baumannii [19]) | MIC (Acinetobacter baumannii [20]) | further results |
| --- | --- | --- | --- | --- | --- | --- | --- | --- | --- | --- | --- | --- | --- | --- | --- | --- | --- | --- | --- | --- | --- |
| NCC[C@H](O)C(=O)N[C@@H]1C[C@H](N)[C@@H](O[C@H]2O[C@H](CN)[C@@H](O)[C@H](O)[C@H]2O)[C@H](O)[C@H]1O[C@H]1O[C@H](CO)[C@@H](O)[C@H](N)[C@H]1O [AMIKACIN] | > 256 mg/L | > 256 mg/L | > 256 mg/L | 8 mg/L (≈ 13.7 µM) | 128 mg/L (≈ 219 µM) | > 256 mg/L | > 256 mg/L | 12 mg/L (≈ 20.5 µM) | > 256 mg/L | > 256 mg/L | 3 mg/L (≈ 5.12 µM) | > 256 mg/L | > 256 mg/L | > 256 mg/L | > 256 mg/L | > 256 mg/L | > 256 mg/L | > 256 mg/L | > 256 mg/L | > 256 mg/L | MIC (Acinetobacter baumannii [21]): > 256 mg/L; MIC (Acinetobacter baumannii [22]): > 256 mg/L; MIC (Acinetobacter baumannii [23]): > 256 mg/L |
| CO/N=C(\C(=O)N[C@@H]1C(=O)N2C(C(=O)[O-])=C(C[N+]3(C)CCCC3)CS[C@H]12)c1csc(N)n1 [CEFEPIME] | – | – | 256 mg/L (≈ 533 µM) | – | – | 96 mg/L (≈ 200 µM) | – | – | 256 mg/L (≈ 533 µM) | – | 6 mg/L (≈ 12.5 µM) | 256 mg/L (≈ 533 µM) | – | 256 mg/L (≈ 533 µM) | – | 256 mg/L (≈ 533 µM) | – | – | – | 256 mg/L (≈ 533 µM) | – |
| CO/N=C(\C(=O)N[C@@H]1C(=O)N2C(C(=O)O)=C(COC(C)=O)CS[C@H]12)c1csc(N)n1 [CEFOTAXIME] | > 256 mg/L | > 256 mg/L | > 256 mg/L | > 256 mg/L | > 256 mg/L | > 256 mg/L | > 256 mg/L | > 256 mg/L | > 256 mg/L | > 256 mg/L | > 256 mg/L | > 256 mg/L | > 256 mg/L | > 256 mg/L | > 256 mg/L | > 256 mg/L | > 256 mg/L | > 256 mg/L | > 256 mg/L | > 256 mg/L | MIC (Acinetobacter baumannii [21]): > 256 mg/L; MIC (Acinetobacter baumannii [22]): > 256 mg/L; MIC (Acinetobacter baumannii [24]): 16 mg/L (≈ 35.1 µM); MIC (Acinetobacter baumannii [23]): > 256 mg/L |
| CC(C)(O/N=C(\C(=O)N[C@@H]1C(=O)N2C(C(=O)[O-])=C(C[n+]3ccccc3)CS[C@H]12)c1csc(N)n1)C(=O)O [CEFTAZIDIME] | > 256 mg/L | > 256 mg/L | > 256 mg/L | 32 mg/L (≈ 58.5 µM) | 24 mg/L (≈ 43.9 µM) | > 256 mg/L | > 256 mg/L | 48 mg/L (≈ 87.8 µM) | > 256 mg/L | > 256 mg/L | 48 mg/L (≈ 87.8 µM) | > 256 mg/L | > 256 mg/L | > 256 mg/L | 48 mg/L (≈ 87.8 µM) | > 256 mg/L | > 256 mg/L | > 256 mg/L | > 256 mg/L | > 256 mg/L | MIC (Acinetobacter baumannii [21]): > 256 mg/L; MIC (Acinetobacter baumannii [22]): > 256 mg/L; MIC (Acinetobacter baumannii [23]): > 256 mg/L |
